SMILES strings stand for the structures. ≈ marks a conversion by molar mass, not a printed value.

The subject of experiment [1] is MCF7. Description: Dose required for reduction in cell growth of human breast cancer MCF-7 cell line. The class given is functional. The note with it: read-out: ED50 (the source's name). In a few lines: (§1)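 Freshly trypsinized cells in RPMI-1640 (25 mM HEPES, 0.25% sodium bicarbonate, 10% FBS, 100 μg/mL kanamycin) were seeded at 1500-7500 cells/well and dosed from DMSO-diluted stock. After 3 days they were fixed with cold 50% TCA, stained with 0.4% SRB, and read at 562 nm after dye solubilization. ED50 (50% growth reduction) is the mean of ≥3 independent determinations.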

Experiment [2] concerns MDA-MB-231. The experiment is described as follows: Dose required for reduction in cell growth of human breast cancer MDA-MB-231 cell line. In kind it is functional. The following applies: read-out: ED50 (the source's name). An outline of the steps: as §1
In experiment [3] the test system is MDA-MB-231. The experiment is described as follows: cells. In kind it is functional. The note with it: Homo sapiens, MDA-MB-231, read-out: ED50.
In experiment [4] the test system is MCF7. The experiment is described as follows: Dose required for reduction in cell growth of estrogen positive human breast cancer MCF-7 cell line (ER+). The following applies: read-out: ED50 (the source's name). In kind it is functional.
The subject of the next experiment is SK-BR-3. Description: Dose required for reduction in cell growth of estrogen negative human breast cancer SK-BR-3 cell line(ER-). The class given is functional. The following applies: read-out: ED50 (the source's name).
The subject of a further experiment is ZR-75-1. Description: Dose required for reduction in cell growth of estrogen positive human breast cancer ZR-75-1 cell line (ER+). The following applies: read-out: ED50 (the source's name). In kind it is functional.
Experiment [5] relates to A-431. Description: Effective dose for reduction in cell growth of human skin cancer A431 cell line. The note with it: A-431, read-out: ED50.
For experiment [6], the system named is KB. Description: Dose required for reduction in cell growth of vincristine-resistant human nasopharyngeal carcinoma KB cell line. In kind it is functional. The note with it: read-out: ED50 (the source's name).
The test system of the next experiment is PC-3. The experiment is described as follows: Dose required for reduction in cell growth of human prostate cancer PC-3 cell line. In kind it is functional. The following applies: read-out: ED50 (the source's name).
The subject of experiment [7] is KB. Description: Dose required for reduction in cell growth of human nasopharyngeal carcinoma KB cell line. The class given is functional. The note with it: read-out: ED50 (the source's name).
For experiment [8], the system named is LNCaP. The experiment is described as follows: Dose required for reduction in cell growth of human AR-dependent prostate cancer LN-CaP cell line. The class given is functional. The note with it: read-out: ED50 (the source's name).
The test system of experiment [9] is SW-620. The experiment is described as follows: Dose required for reduction in cell growth of human colon cancer SW620 cell line. The note with it: read-out: ED50 (the source's name). The class given is functional.
The nature of the next experiment: cells. The class given is functional. The note with it: Homo sapiens; read-out: ED50 (the source's name).
In experiment [10] the test system is A-431. Description: Effective concentration required for 50% reduction in cell growth of human skin cancer A431 cell line. In kind it is functional. The following applies: read-out: ED50 (the source's name). In a few lines: as §1
Experiment [11] has as its system A549. Description: Percent inhibition of cell growth in human lung cancer A549 cell line. The class given is functional.
For experiment [12], the system named is LNCaP. Description: Percent inhibition of cell growth in human AR-dependent prostate cancer LN-CaP cell line; value ranges from 28-36. The class given is functional.
Experiment [13] deals with KB. Description: Percent inhibition of cell growth in vincristine-resistant human nasopharyngeal carcinoma KB cell line. In kind it is functional.
In experiment [14] the test system is KB. The experiment is described as follows: Percent inhibition of cell growth in human nasopharyngeal carcinoma KB cell line. In kind it is functional.
Experiment [15] relates to SW-620. Description: Percent inhibition of cell growth in human colon cancer SW620 cell line. The class given is functional.
In experiment [16] the test system is A549. Description: Dose required for reduction in human lung cancer A549 cell proliferation. The class given is functional. The note with it: read-out: ED50 (the source's name). An outline of the steps:
as §1

The subject of experiment [17] is MCF7. Description: Percent inhibition of cell growth in human breast cancer MCF-7 cell line. The class given is functional.
Experiment [18] concerns MDA-MB-231. Description: Percent inhibition of cell growth in human breast cancer MDA-MB-231 cell line. The class given is functional.
Experiment [19] concerns A-431. Description: Percent inhibition of human skin cancer A431 cell proliferation. In kind it is functional.

Turning to `Cc1coc2c1C(=O)C(=O)c1c-2ccc2c1CCCC2(C)C` [TANSHINONE IIA], the EC50 was 0.38 µg/mL (≈ 1.29 µM) with MCF7 [1] and 0.7 µg/mL (≈ 2.38 µM) in the experiment with MDA-MB-231 [2].

For the compound `Cc1coc2c1C(=O)C(=O)c1c-2ccc2c(C)cccc12` [TANSHINONE I], the EC50 in the experiment on MCF7 [1] worked out at 0.82 µg/mL (≈ 2.97 µM); in the experiment with MDA-MB-231 [2], 0.75 µg/mL (≈ 2.71 µM).

For `CC/C(=C(\c1ccccc1)c1ccc(OCCN(C)C)cc1)c1ccccc1.O=C(O)CC(O)(CC(=O)O)C(=O)O` [TAMOXIFEN CITRATE], the EC50 was above 8 µg/mL in the experiment on MDA-MB-231 [3]; 5 µg/mL in the experiment with MCF7 [4]; 5 µg/mL in the experiment with SK-BR-3; 5 µg/mL in the experiment on ZR-75-1; 7 µg/mL in the experiment with A-431 [5]; 9 µg/mL in the experiment with KB [6]. Moreover, the EC50 with PC-3 came out at 10 µg/mL; in the experiment with KB [7] it was 9 µg/mL; in the experiment on LNCaP [8] it was 6 µg/mL; in the experiment with SW-620 [9], 4 µg/mL; in “cells”, 9 µg/mL.

Regarding `C[C@H]1COC2=C1C(=O)C(=O)c1c2ccc2c1CCCC2(C)C` [CRYPTOTANSHINONE], the EC50 with MCF7 [1] was 0.41 µg/mL (≈ 1.38 µM); in the experiment on MDA-MB-231 [2], 0.16 µg/mL (≈ 0.54 µM).

A word on the Inhibition: it is the change of the read-out against control, counted positive when it falls. A lower Inhibition goes with a response near the control. On to `Cc1cccc2c1ccc1c3occ(C)c3c(=O)oc21`, for which the EC50 was above 10 µg/mL in the experiment with MDA-MB-231 [3]; 0.6 µg/mL (≈ 2.27 µM) with MCF7 [4]; 0.2 µg/mL (≈ 0.757 µM) in the experiment with SK-BR-3; above 10 µg/mL with A-431 [10]; 0.3 µg/mL (≈ 1.14 µM) in the experiment on ZR-75-1; above 10 µg/mL in the experiment with KB [6]. Besides, the EC50 with MCF7 [1] was below 2.5 µg/mL; with PC-3 it was 10 µg/mL (≈ 37.8 µM); in the experiment with KB [7] it was above 10 µg/mL; in the experiment with A549 [16], above 20 µg/mL; with MDA-MB-231 [2], above 20 µg/mL; with LNCaP [8] it was above 10 µg/mL. The EC50 in the experiment on SW-620 [9] was above 10 µg/mL; in the experiment “cells”, 16 µg/mL (≈ 60.5 µM). Besides, the Inhibition was found to be 10% in the experiment on A549 [11]; 36% with LNCaP [12]; 9% with KB [13]; 18% with KB [14]; 22% in the experiment with SW-620 [15]; 57% in the experiment on MCF7 [17]. In addition, the Inhibition in the experiment on MDA-MB-231 [18] is on record as 17%; with A-431 [19], 35%.
